Measured values as given in paper PMC3355950 (The Journal of Neuroscience, 2012).

What was measured:
Experiment in all cases: Two-electrode voltage-clamp recordings, Xenopus oocytes
Assay type in all cases: cell-based
[1] = biological target: GluN1 F754A co-expressed with GluN2A (Rattus norvegicus, UniProt P35439+Q00959, F754A); conditions: 100 μM glutamate + 3 μM glycine
GluN1/GluN2A V783T = GluN1/GluN2A V783T (Rattus norvegicus, UniProt P35439+Q00959, V783T); conditions: 100 μM glutamate + 3 μM glycine
GluK2 kainate receptors = GluK2 kainate receptors (Rattus norvegicus, UniProt P42260); conditions: 10 μM TCN-201
Chain of GluK2 kainate receptors (P42260 32-908): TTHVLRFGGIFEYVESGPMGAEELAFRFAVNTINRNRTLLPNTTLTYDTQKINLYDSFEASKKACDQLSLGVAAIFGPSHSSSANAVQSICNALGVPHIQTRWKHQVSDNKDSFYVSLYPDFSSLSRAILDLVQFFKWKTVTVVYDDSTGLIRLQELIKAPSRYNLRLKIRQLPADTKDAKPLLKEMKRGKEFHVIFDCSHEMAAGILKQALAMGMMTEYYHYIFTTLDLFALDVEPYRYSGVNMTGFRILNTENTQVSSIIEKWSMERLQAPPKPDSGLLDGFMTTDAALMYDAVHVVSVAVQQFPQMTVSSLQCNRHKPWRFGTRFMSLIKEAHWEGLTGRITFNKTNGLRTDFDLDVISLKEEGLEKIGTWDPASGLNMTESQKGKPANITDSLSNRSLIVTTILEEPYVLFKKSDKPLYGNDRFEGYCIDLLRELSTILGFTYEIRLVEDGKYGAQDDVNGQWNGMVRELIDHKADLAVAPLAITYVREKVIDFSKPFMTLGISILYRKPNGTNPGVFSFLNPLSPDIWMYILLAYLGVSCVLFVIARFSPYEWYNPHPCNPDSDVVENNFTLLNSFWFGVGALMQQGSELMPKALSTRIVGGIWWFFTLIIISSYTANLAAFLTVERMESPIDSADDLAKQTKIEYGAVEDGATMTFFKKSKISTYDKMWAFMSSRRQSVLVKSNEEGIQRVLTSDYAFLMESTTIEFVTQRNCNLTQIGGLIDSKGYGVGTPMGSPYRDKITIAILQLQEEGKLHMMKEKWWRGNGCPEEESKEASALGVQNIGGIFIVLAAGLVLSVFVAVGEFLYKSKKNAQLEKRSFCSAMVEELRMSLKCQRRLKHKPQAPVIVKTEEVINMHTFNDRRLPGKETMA
Method in brief: (§1)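 Xenopus laevis oocytes (female) were injected with in vitro transcribed cRNA and recorded by two-electrode voltage clamp 3–4 d after injection at 23°C, holding at −40 mV. Voltage and current electrodes held 0.3 and 3.0 M KCl.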

GluN1/2A-(2D S2) = GluN1/2A-(2D S2) (Rattus norvegicus, UniProt P35439+Q00959, D675E/D715E/E790M/F680L/F708Y/G712R/G740R/G786D/H674Q/I755V/K668R/K738M/M788I/N696S/P770R/Q661T/Q703S/Q766H/Q774P/R681K/R692K/R711P/R741K/S677Y/S719Q/S758T/T663S/T706V/T722A/T793R/T797S/V718T/V783L/Y676Q/Y700D/Y754K); conditions: 100 μM glutamate + 3 μM glycine; N.E. = no effect at 10 μM TCN-201
Method in brief: (§2)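 cRNA from linearized constructs injected into female Xenopus laevis oocytes. Two-electrode voltage clamp done 3–4 d later at 23°C, holding at −40 mV, in 90 NaCl, 1 KCl, 10 HEPES, 0.5 BaCl₂, 0.01 EDTA (mM), pH 7.4. […] Max inhibition is (control − residual at saturating compound)/control.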

GluN1/GluN2A V783A = GluN1/GluN2A V783A (Rattus norvegicus, UniProt P35439+Q00959, V783A); conditions: 100 μM glutamate + 3 μM glycine
GluN1/GluN2A Q781A = GluN1/GluN2A Q781A (Rattus norvegicus, UniProt P35439+Q00959, Q781A); conditions: 100 μM glutamate + 3 μM glycine
GluN1/GluN2A G786D = GluN1/GluN2A G786D (Rattus norvegicus, UniProt P35439+Q00959, G786D); conditions: 100 μM glutamate + 3 μM glycine
GluA1 AMPA receptors = GluA1 AMPA receptors (Rattus norvegicus, UniProt P19490); conditions: 10 μM TCN-201
Chain of GluA1 AMPA receptors (P19490 19-907): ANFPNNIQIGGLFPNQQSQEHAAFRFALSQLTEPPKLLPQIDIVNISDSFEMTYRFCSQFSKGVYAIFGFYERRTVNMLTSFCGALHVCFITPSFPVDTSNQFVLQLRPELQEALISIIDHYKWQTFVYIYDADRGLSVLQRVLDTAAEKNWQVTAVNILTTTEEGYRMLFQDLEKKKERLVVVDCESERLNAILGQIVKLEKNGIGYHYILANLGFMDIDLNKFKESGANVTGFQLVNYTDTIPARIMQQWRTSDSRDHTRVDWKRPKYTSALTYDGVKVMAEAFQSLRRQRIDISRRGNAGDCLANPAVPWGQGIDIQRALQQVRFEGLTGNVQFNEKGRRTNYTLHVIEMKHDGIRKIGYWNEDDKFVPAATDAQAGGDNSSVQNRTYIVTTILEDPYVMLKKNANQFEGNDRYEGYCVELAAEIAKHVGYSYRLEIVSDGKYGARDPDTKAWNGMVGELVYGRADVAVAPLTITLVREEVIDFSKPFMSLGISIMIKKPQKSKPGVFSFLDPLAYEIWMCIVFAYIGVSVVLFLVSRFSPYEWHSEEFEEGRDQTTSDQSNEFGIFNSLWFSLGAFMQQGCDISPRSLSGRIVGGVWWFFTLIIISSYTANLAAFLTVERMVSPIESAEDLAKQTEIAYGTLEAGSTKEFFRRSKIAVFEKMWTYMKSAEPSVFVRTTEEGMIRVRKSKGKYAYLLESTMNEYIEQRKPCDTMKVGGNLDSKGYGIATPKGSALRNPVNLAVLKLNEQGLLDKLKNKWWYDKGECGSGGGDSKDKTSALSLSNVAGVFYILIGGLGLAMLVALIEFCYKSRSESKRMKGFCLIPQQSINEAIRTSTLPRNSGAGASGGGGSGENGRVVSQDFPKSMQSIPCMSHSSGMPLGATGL
Method in brief: as §1

GluN1/GluN2A P527A = GluN1/GluN2A P527A (Rattus norvegicus, UniProt P35439+Q00959, P527A); conditions: 100 μM glutamate + 3 μM glycine
GluN1/GluN2A G786A = GluN1/GluN2A G786A (Rattus norvegicus, UniProt P35439+Q00959, G786A); conditions: 100 μM glutamate + 3 μM glycine
GluN1/GluN2A V783D = GluN1/GluN2A V783D (Rattus norvegicus, UniProt P35439+Q00959, V783D); conditions: 100 μM glutamate + 3 μM glycine
GluN1/GluN2A V783F = GluN1/GluN2A V783F (Rattus norvegicus, UniProt P35439+Q00959, V783F); conditions: 100 μM glutamate + 3 μM glycine
GluN1/GluN2A V783H = GluN1/GluN2A V783H (Rattus norvegicus, UniProt P35439+Q00959, V783H); conditions: 100 μM glutamate + 3 μM glycine
GluN1/2A-(2D S1+S2) = GluN1/2A-(2D S1+S2) (Rattus norvegicus, UniProt P35439+Q00959, A414R/D421P/D675E/D715E/DELINS438-452SQLNRTHSPPPDAPRPE/E427G/E790M/F680L/F708Y/G712R/G740R/G786D/H674Q/I408V/I422A/I755V/K454R/K466R/K472G/K668R/K738M/L425I/M788I/N404Q/N432D/N490D/N491G/N696S/P770R/Q661T/Q703S/Q766H/Q774P/R469H/R681K/R692K/R711P/R741K/S407T/S468A/S538A/S677Y/S719Q/S758T/T426S/T433S/T474S/T663S/T706V/T722A/T793R/T797S/V409A/V430I/V471I/V489I/V501F/V506D/V509I/V521I/V718T/V783L/Y676Q/Y700D/Y754K); conditions: 100 μM glutamate plus 30 μM glycine
GluN1/GluN2A M788I = GluN1/GluN2A M788I (Rattus norvegicus, UniProt P35439+Q00959, M788I); conditions: 100 μM glutamate + 3 μM glycine
GluN1/GluN2C = GluN1/GluN2C (Rattus norvegicus, UniProt P35439+Q00961); conditions: 100 μM glutamate + 3 μM glycine; N.E. = no effect at 10 μM TCN-201
Chain of GluN1/GluN2C (Q00961 20-1237, other chains not shown): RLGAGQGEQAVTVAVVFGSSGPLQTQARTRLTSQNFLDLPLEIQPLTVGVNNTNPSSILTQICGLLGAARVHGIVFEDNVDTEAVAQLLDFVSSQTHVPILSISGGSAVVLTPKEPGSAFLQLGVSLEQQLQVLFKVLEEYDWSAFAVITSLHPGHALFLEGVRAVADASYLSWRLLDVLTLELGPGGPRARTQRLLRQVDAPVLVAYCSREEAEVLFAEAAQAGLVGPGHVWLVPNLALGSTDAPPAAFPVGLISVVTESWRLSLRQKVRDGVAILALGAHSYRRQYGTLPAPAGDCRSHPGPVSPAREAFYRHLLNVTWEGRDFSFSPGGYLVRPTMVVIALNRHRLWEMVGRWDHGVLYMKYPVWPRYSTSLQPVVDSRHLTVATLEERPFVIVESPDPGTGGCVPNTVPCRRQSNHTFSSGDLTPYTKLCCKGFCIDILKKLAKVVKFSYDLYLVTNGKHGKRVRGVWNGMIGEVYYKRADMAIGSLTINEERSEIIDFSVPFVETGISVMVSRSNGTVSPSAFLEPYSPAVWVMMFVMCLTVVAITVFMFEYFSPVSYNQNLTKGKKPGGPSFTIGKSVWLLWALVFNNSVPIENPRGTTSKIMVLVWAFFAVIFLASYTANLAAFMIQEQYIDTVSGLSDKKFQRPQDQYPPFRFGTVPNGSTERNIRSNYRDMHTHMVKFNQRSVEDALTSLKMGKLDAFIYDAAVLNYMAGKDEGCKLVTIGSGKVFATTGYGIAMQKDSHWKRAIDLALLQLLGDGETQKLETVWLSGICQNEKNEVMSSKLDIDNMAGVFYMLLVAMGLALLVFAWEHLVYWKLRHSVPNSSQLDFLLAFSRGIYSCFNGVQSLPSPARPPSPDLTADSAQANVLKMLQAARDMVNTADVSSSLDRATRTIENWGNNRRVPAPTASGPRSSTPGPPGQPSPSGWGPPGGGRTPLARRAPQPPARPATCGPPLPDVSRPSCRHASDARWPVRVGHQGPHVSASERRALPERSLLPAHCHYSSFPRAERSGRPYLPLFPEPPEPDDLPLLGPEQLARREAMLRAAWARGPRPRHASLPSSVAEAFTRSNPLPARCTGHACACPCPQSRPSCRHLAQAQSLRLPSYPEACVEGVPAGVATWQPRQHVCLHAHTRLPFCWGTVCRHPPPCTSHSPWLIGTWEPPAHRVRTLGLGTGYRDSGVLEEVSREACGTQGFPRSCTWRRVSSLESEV
Method in brief: as §2

GluN1/GluN2A L780A = GluN1/GluN2A L780A (Rattus norvegicus, UniProt P35439+Q00959, L780A); conditions: 100 μM glutamate + 3 μM glycine
GluN1/GluN2A L779A = GluN1/GluN2A L779A (Rattus norvegicus, UniProt P35439+Q00959, L779A); conditions: 100 μM glutamate + 3 μM glycine
GluN1/GluN2B F784V = GluN1/GluN2B F784V (Rattus norvegicus, UniProt P35439+Q00960, F784V)
Chain of GluN1/GluN2B F784V (Q00960 27-1482 F784V, other chains not shown): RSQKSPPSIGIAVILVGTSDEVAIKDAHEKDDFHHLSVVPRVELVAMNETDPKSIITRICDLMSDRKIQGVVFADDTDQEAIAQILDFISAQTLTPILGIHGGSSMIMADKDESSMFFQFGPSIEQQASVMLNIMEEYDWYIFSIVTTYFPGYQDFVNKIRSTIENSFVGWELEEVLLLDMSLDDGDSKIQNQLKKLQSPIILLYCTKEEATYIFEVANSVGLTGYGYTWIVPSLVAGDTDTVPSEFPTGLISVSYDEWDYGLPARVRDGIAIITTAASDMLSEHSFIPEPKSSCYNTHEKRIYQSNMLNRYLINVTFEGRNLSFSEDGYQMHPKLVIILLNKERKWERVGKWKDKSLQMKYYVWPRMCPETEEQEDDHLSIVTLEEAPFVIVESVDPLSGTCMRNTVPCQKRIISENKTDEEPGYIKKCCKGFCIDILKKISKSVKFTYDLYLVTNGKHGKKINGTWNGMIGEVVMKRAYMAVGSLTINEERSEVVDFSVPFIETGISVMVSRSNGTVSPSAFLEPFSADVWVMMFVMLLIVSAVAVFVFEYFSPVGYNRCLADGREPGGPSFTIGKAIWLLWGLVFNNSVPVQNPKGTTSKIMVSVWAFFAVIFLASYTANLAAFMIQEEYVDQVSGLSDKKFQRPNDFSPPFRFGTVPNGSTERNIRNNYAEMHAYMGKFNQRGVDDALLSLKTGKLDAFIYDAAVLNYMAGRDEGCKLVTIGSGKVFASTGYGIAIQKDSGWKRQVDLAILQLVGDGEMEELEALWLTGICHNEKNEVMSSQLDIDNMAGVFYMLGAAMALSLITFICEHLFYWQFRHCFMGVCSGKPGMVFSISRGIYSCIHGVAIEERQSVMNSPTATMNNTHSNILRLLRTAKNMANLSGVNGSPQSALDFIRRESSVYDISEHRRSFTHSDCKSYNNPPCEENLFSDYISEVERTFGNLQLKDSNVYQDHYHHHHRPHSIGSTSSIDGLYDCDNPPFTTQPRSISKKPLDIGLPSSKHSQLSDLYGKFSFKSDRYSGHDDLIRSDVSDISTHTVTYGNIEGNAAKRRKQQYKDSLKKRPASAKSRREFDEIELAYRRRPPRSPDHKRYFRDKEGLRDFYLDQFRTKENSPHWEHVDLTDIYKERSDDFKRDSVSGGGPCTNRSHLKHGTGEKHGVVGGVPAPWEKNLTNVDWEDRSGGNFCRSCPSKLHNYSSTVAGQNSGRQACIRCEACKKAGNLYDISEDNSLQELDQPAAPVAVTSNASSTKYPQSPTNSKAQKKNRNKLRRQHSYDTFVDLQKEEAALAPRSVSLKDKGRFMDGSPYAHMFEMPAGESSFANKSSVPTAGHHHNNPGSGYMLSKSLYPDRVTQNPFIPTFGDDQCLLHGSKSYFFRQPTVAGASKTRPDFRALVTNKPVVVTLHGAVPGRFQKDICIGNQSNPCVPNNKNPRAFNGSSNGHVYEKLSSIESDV

Which “TCN-201 activity Max. % inhibition” value [1] does the source give for O=C(NNC(=O)c1ccc(CNS(=O)(=O)c2ccc(F)c(Cl)c2)cc1)c1ccccc1 [TCN-201, 3-chloro-4-fluoro-N-[(4-[(2-(phenylcarbonyl)hydrazino)carbonyl]phenyl)methyl]-benzenesulfonamide] here?
The value was 98 ± 1%.

And the “TCN-201 activity nH” value [1]?
Its value is 1.4.

What about the “TCN-201 activity Max. % inhibition” value (GluN1/GluN2A V783T) of the same compound?
Its value is 91 ± 1%.

And the “TCN-201 activity nH” value (GluN1/GluN2A V783T)?
The value was 1.5.

What about the “Effect on responses activated by 100 μM glutamate” value (GluK2 kainate receptors) of the same compound?
Its value is “did not affect responses”.

What about the “TCN-201 activity IC50” value (GluN1/2A-(2D S2)) of the same compound?
The value was “no inhibition was observed and N.E”.

What about the “TCN-201 activity Max. % inhibition” value (GluN1/GluN2A V783A) of the same compound?
The value was 91 ± 2%.

What about the “TCN-201 activity nH” value (GluN1/GluN2A V783A) of the same compound?
The value was 1.1.

What about the “TCN-201 activity Max. % inhibition” value (GluN1/GluN2A Q781A) of the same compound?
The value was 94 ± 2%.

And the “TCN-201 activity nH” value (GluN1/GluN2A Q781A)?
Its value is 1.9.

And the “TCN-201 activity Max. % inhibition” value (GluN1/GluN2A G786D)?
Its value is 82 ± 3%.

And the “TCN-201 activity nH” value (GluN1/GluN2A G786D)?
Its value is 1.7.

And the “Effect on responses activated by 100 μM glutamate” value (GluA1 AMPA receptors)?
The value was “did not affect responses”.

And the “TCN-201 activity Max. % inhibition” value (GluN1/GluN2A P527A)?
Its value is 91 ± 3%.

What about the “TCN-201 activity nH” value (GluN1/GluN2A P527A) of the same compound?
The value was 1.4.

What about the “TCN-201 activity Max. % inhibition” value (GluN1/GluN2A G786A) of the same compound?
Its value is 87 ± 3%.

And the “TCN-201 activity nH” value (GluN1/GluN2A G786A)?
The value was 1.8.

What about the “TCN-201 activity Max. % inhibition” value (GluN1/GluN2A V783D) of the same compound?
The value was 92 ± 2%.

What about the “TCN-201 activity nH” value (GluN1/GluN2A V783D) of the same compound?
The value was 1.2.

And the “TCN-201 activity Max. % inhibition” value (GluN1/GluN2A V783F)?
The value was 80 ± 2%.

And the “TCN-201 activity nH” value (GluN1/GluN2A V783F)?
Its value is 1.8.

And the “TCN-201 activity Max. % inhibition” value (GluN1/GluN2A V783H)?
The value was 93 ± 4%.

What about the “TCN-201 activity nH” value (GluN1/GluN2A V783H) of the same compound?
The value was 0.9.

What about the “Inhibition by 3 μM TCN-201” value (GluN1/2A-(2D S1+S2)) of the same compound?
The value was “abolished”.

What about the “TCN-201 activity Max. % inhibition” value (GluN1/GluN2A M788I) of the same compound?
The value was 79 ± 3%.

And the “TCN-201 activity nH” value (GluN1/GluN2A M788I)?
Its value is 1.3.

And the “TCN-201 activity IC50” value (GluN1/GluN2C)?
Its value is “did not inhibit and N.E”.

And the “Response, % of control at 10 μM TCN-201” value (GluN1/GluN2A L780A)?
The value was 67% of control at 10 μM TCN-201.

What about the “TCN-201 activity Max. % inhibition” value (GluN1/GluN2A L779A) of the same compound?
The value was 88 ± 5%.

And the “TCN-201 activity nH” value (GluN1/GluN2A L779A)?
Its value is 1.3.

What about the Kb (GluN1/GluN2B F784V) of the same compound?
Its Kb is 1.38 µM.

What about the “TCN-201 activity nH” value (GluN1/GluN2B F784V; 100 μM glutamate + 3 μM glycine) of the same compound?
The value was 1.2.
